In ChEMBL document CHEMBL4177768, “Synthesis and Biological Evaluation of Derivatives of Indoline as Highly Potent Antioxidant and Anti-inflammatory Agents” (J Med Chem, 2018):
Active and inactive are the calls of the source. No cut-off for these calls is given here.

Assays:
[1] = test system: RAW264.7; test: Antiinflammatory activity in mouse RAW264.7 cells assessed as reduction in LPS-induced nitric oxide production at 1 nM incubated for 2 hrs prior to LPS challenge measured after 24 hrs by Griess assay; assay type: functional
Procedure, shortened: (§1)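 RAW 264.7 macrophages were plated at 1×10^5 per well, grown overnight and washed with PBS. Compounds in water (final 1 pM-100 nM, medium with 2% FCS) were added 2 h at 37 °C before E. coli 0111:B4 LPS, 2.5 µg/mL. TNF-α was sampled at 8 h; IL-6 and nitrite (Griess) at 24 h. ELISA was used for cytokines. Values are % of the LPS + medium value in each experiment. Budesonide was the reference. 2-3 experiments, 6 wells per concentration.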

[2] = test system: RAW264.7; test: Cytoprotective activity against H2O2-induced oxidative stress in mouse RAW264.7 cells assessed as cell viability at 1 nM incubated for 2 hrs prior to H2O2 addition measured after 24 hrs by MTT assay (reference value: 68 to 72.8%); assay type: functional; conditions: read-out: Activity
[3] = test system: RAW264.7; test: Antiinflammatory activity in mouse RAW264.7 cells assessed as reduction in LPS-induced nitric oxide production at 1 pM to 100 nM incubated for 2 hrs prior to LPS challenge measured after 24 hrs by Griess assay; assay type: functional, cell-based; procedure, shortened: as §1
[4] = test system: RAW264.7; test: Antiinflammatory activity in mouse RAW264.7 cells assessed as reduction in LPS-induced TNF-alpha production at 100 pM incubated for 2 hrs prior to LPS challenge measured after 8 hrs by ELISA; assay type: functional; procedure, shortened: as §1
[5] = test system: RAW264.7; test: Antiinflammatory activity in mouse RAW264.7 cells assessed as reduction in LPS-induced IL-6 production at 100 pM incubated for 2 hrs prior to LPS challenge measured after 24 hrs by ELISA; assay type: functional; procedure, shortened: as §1
[6] = test system: RAW264.7; test: Antiinflammatory activity in mouse RAW264.7 cells assessed as reduction in LPS-induced IL-6 production at 1 nM incubated for 2 hrs prior to LPS challenge measured after 24 hrs by ELISA; assay type: functional; procedure, shortened: as §1
[7] = test system: RAW264.7; test: Cytoprotective activity against H2O2-induced oxidative stress in mouse RAW264.7 cells assessed as decrease in LDH release at 1 pM incubated for 2 hrs prior to H2O2 addition by colorimetric assay relative to control; parameters: scale not given: the % may be the effect or the level left
[8] = test system: RAW264.7; test: Antiinflammatory activity in mouse RAW264.7 cells assessed as reduction in LPS-induced TNF-alpha production at 1 pM to 100 nM incubated for 2 hrs prior to LPS challenge measured after 8 hrs by ELISA; assay type: functional, cell-based; procedure, shortened: as §1
[9] = test system: RAW264.7; test: Antiinflammatory activity in mouse RAW264.7 cells assessed as reduction in LPS-induced nitric oxide production at 100 pM incubated for 2 hrs prior to LPS challenge measured after 24 hrs by Griess assay; assay type: functional; procedure, shortened: as §1
[10] = test system: RAW264.7; test: Cytoprotective activity against H2O2-induced oxidative stress in mouse RAW264.7 cells assessed as decrease in LDH release at 1 pM incubated for 2 hrs prior to H2O2 addition by colorimetric assay relative to control; assay type: functional; parameters: scale not given: the % may be the effect or the level left
Procedure, shortened: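 RAW 264.7 cells were seeded and pretreated with compound before H2O2 100 µM, in serum-free medium. Collected medium was centrifuged and incubated with reaction mix 30 min at room temperature. LDH was measured as NADH formation by colorimetric read at 490 nm. n = 8-10 replicates per concentration.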

[11] = test system: RAW264.7; test: Cytoprotective activity against H2O2-induced oxidative stress in mouse RAW264.7 cells assessed as decrease in caspase-3 activity at 1 pM incubated for 4 hrs prior to H2O2 addition measured after 90 mins by caspase-GloR reagent-based luminescence assay relative to control; assay type: functional
Procedure, shortened: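 RAW 264.7 macrophages were pretreated with compound (1 pM or 1 nM) 4 h before H2O2 100 µM. Medium was replaced with fresh DMEM after 90 min and plates were incubated overnight. Caspase-Glo 3/7 reagent was added and luminescence read after 30 min at room temperature. Mean ± SD, 4-6 replicates.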

[12] = test system: RAW264.7; test: Antiinflammatory activity in mouse RAW264.7 cells assessed as reduction in LPS-induced TNF-alpha production at 1 nM incubated for 2 hrs prior to LPS challenge measured after 8 hrs by ELISA; assay type: functional; procedure, shortened: as §1
[13] = test system: Mus musculus; test: Antiinflammatory activity in Balb/C mouse assessed as reduction in LPS-induced IL6 production in liver at 0.1 to 10 umol/kg, sc administered LPS 15 mins post compound treatment measured after 4 hrs by ELISA; assay type: functional, organism-based
[14] = test system: Mus musculus; test: Antiinflammatory activity in Balb/C mouse assessed as reduction in LPS-induced TNF-alpha production in spleen at 0.1 umol/kg, sc administered LPS 15 mins post compound treatment measured after 4 hrs by ELISA; assay type: functional, organism-based
Procedure, shortened: (§2)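 Male Balb/C mice, 7-8 weeks old, given compound sc (0.1, 1 or 10 µmoles/kg) or saline. LPS 10 mg/kg was given ip 15 min later, and mice were killed 4 h after that. Spleens were homogenized in PBS with protease inhibitor and centrifuged at 14,000 g, 4 °C. Cytokines in plasma and tissue supernatants were measured by ELISA, with protein by BCA. Dexamethasone 5.6 µmoles/kg was the reference. n = 8-10 mice per treatment.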

[15] = test system: Mus musculus; test: Antiinflammatory activity in Balb/C mouse assessed as reduction in LPS-induced TNF-alpha production in plasma at 0.1 umol/kg, sc administered LPS 15 mins post compound treatment measured after 4 hrs by ELISA; assay type: functional, organism-based; procedure, shortened: as §2
[16] = test system: Mus musculus; test: Acute toxicity in Balb/C mouse assessed as change in body weight at 100 umol/kg, sc measured over 72 hrs; assay type: organism-based; conditions: in vivo
Procedure, shortened: (§3)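 Male Balb/C mice, 24-28 g, groups of 3; single sc injection of compound at 100 μmoles/kg or saline (1 mL/100 g). Food and water intake, body weight and general activity monitored over 72 h against saline-injected animals.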

[17] = test system: Mus musculus; test: Antiinflammatory activity in Balb/C mouse assessed as reduction in LPS-induced IL6 production in brain at 0.1 umol/kg, sc administered LPS 15 mins post compound treatment measured after 4 hrs by ELISA; assay type: functional, organism-based
[18] = test system: RAW264.7; test: Antiinflammatory activity in mouse RAW264.7 cells assessed as reduction in LPS-induced IL-6 production at 10 pM incubated for 2 hrs prior to LPS challenge measured after 24 hrs by ELISA; assay type: functional; parameters: scale not given: the % may be the effect or the level left; procedure, shortened: as §1
[19] = test system: RAW264.7; test: Antiinflammatory activity in mouse RAW264.7 cells assessed as reduction in LPS-induced TNF-alpha production at 10 pM incubated for 2 hrs prior to LPS challenge measured after 8 hrs by ELISA; assay type: functional; parameters: scale not given: the % may be the effect or the level left; procedure, shortened: as §1
[20] = test system: RAW264.7; test: Antiinflammatory activity in mouse RAW264.7 cells assessed as reduction in LPS-induced nitric oxide production at 10 pM incubated for 2 hrs prior to LPS challenge measured after 24 hrs by Griess assay; assay type: functional; parameters: scale not given: the % may be the effect or the level left; procedure, shortened: as §1
[21] = test system: RAW264.7; test: Cytoprotective activity against H2O2-induced oxidative stress in mouse RAW264.7 cells assessed as cell viability at 1 pM incubated for 2 hrs prior to H2O2 addition measured after 24 hrs by MTT assay (reference value: 68 to 72.8%); assay type: functional; conditions: read-out: Activity
[22] = test system: Mus musculus; test: Antiinflammatory activity in Balb/C mouse assessed as reduction in LPS-induced IL6 production in plasma at 0.1 umol/kg, sc administered LPS 15 mins post compound treatment measured after 4 hrs by ELISA; assay type: functional, organism-based; procedure, shortened: as §2
[23] = test system: Mus musculus; test: Antiinflammatory activity in Balb/C mouse assessed as reduction in LPS-induced IL6 production in spleen at 0.1 umol/kg, sc administered LPS 15 mins post compound treatment measured after 4 hrs by ELISA; assay type: functional, organism-based; procedure, shortened: as §2
[24] = test system: Mus musculus; test: Acute toxicity in Balb/C mouse assessed as change in water intake at 100 umol/kg, sc measured over 72 hrs; assay type: organism-based; conditions: in vivo; procedure, shortened: as §3
[25] = test system: Mus musculus; test: Acute toxicity in Balb/C mouse assessed as change in activity at 100 umol/kg, sc measured over 72 hrs; assay type: organism-based; conditions: in vivo; procedure, shortened: as §3
[26] = test system: Mus musculus; test: Acute toxicity in Balb/C mouse assessed as change in food intake at 100 umol/kg, sc measured over 72 hrs; assay type: organism-based; conditions: in vivo; procedure, shortened: as §3

Cl.NCCCN1CCc2ccccc21
Activity [1]: Active
viability at 0.001 µM [2]: 91.9%
Activity [3]: Active
Activity [4]: Active
Activity [5]: Active
Activity [6]: Active
Activity [7]: 16%
Activity [8]: Active
Activity [9]: Active
Activity [10]: 16%
Activity [11]: inactive
Activity [12]: Active

CC(C)NC(=O)CCN1CCc2ccccc21.Cl
Activity [13]: inactive
Activity [14]: Active
Activity [15]: Active
Activity [5]: 50%
Activity [16]: Non-Toxic
Activity [17]: Active
Activity [18]: 50%
Activity [7]: 16%
Activity [9]: 50%
Activity [19]: 50%
Activity [20]: 50%
viability at 1 pM [21]: 93.7%
Activity [22]: Active
Activity [23]: Active
Activity [10]: 16%
Activity [24]: Non-Toxic
Activity [25]: Non-Toxic
Activity [26]: Non-Toxic
